Data on 1 compound can be found in ChEMBL document CHEMBL5107962, “Covalent sortase A inhibitor ML346 prevents Staphylococcus aureus infection of Galleria mellonella” (RSC Med Chem, 2022).

Activity calls are given as the source filed them. No cut-off for these calls is given here.

Data set [1] concerns the target T1, Sortase A (Staphylococcus aureus, UniProt Q9S446). Nature of the data set: Inhibition of recombinant Staphylococcus aureus sortase A deltaN24 transpeptidation expressed in Escherichia coli BL21 (DE3) cells using Abz-LPATG-Dnp as substrate preincubated for 20 mins followed by substrate addition and measured every 1 min for 15 mins by FRET assay. The essentials:
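His-tagged enzyme purified by Ni-NTA and gel filtration. 1 µM SrtA preincubated with compound (0.05–50 µM) for 20 min at room temperature in 50 mM Tris-HCl pH 7.5, 150 mM NaCl, 5 mM CaCl2. Reaction started with 10 µM Abz-LPATG-Dnp, read at ex 309/em 420 nm. IC50 from a sigmoidal dose–response fit; triplicates, two experiments.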

Data set [2] concerns Sortase A (Staphylococcus aureus), Q9S446 [UNDEFINED MUTATION]. Nature of the data set: Irreversible inhibition of recombinant Staphylococcus aureus sortase A deltaN24 expressed in Escherichia coli BL21(DE3) cells using Abz-LPATG-Dnp as substrate assessed as increase in Km preincubated for 60 mins followed by substrate addition and measured every 1 min for 15 mins by FRET-based assay. The settings on record: time 75.0 min. The essentials:
(§1)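 SrtA (5 µM) incubated 1 h at room temperature with compound or DMSO, then inhibitor removed by centrifugal filtration. Aliquots taken before and after filtration were assayed with Abz-LPATG-Dnp (0.78–200 µM for Sa enzyme, 0.2–50 µM for Sp enzyme) at ex 309/em 420 nm for 15 min. Km fitted; MTSET as control; triplicates, run in duplicate.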

Data set [3] concerns the target T1, Sortase A. Nature of the data set: Inhibition of recombinant Staphylococcus aureus sortase A deltaN24 transpeptidation expressed in Escherichia coli BL21 (DE3) cells using IsdA64 to 323 as substrate preincubated for 20 mins followed by substrate addition and measured after 1.5 hrs by SDS-PAGE-based assay. The essentials: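 SrtA (200 µg mL-1) preincubated with inhibitor (1–50 µM) for 20 min at room temperature in Tris pH 7.5, NaCl, CaCl2 buffer. IsdA64-323 (300 µg mL-1 final) and 3 mM (Gly)3 added, incubated at 37 °C for 1.5 h, then run on 12% SDS-PAGE. IC50 from band quantification of precursor and mature product. Two independent experiments.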

Data set [4] deals with Procathepsin L (Homo sapiens, UniProt P07711). As to the kind of experiment: Inhibition of cathepsin L (unknown origin) using Cbz-Phe-Arg-AMC as substrate at 20 uM preincubated for 5 mins followed by substrate addition and measured after 10 mins by fluorometric assay. The settings on record: time 15.0 min. Put shortly:
(§2)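 Cbz-Phe-Arg-AMC added (40 µM for B, 80 µM for L) and fluorescence read at ex 380/em 460 nm over 10 min. E64 at 6.25 nM as control. Triplicates, two experiments.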

For data set [5], the system named is Staphylococcus aureus. As to the kind of experiment: […] activity against compound pretreated wild type Staphylococcus aureus Newman infected in Galleria mellonella larvae assessed as pathogenicity by measuring melanization after 24 hrs of bacterial injection. It is filed as functional, organism-based. The essentials: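 S. aureus diluted 1:1000 with or without compound and grown to A600 1.0. 10 µL of a 1 × 10^7 CFU mL-1 PBS suspension injected into the last proleg of starved larvae, held at 37 °C. Larvae chilled on ice and photographed at 24 h to score melanization. ΔsrtA strain used as control.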

Data set [6] deals with Staphylococcus aureus. Nature of the data set: Anti-infectivity against Staphylococcus aureus Newman infected in Galleria mellonella larvae assessed as survival rate at 25 mg/kg and measured after 120 hrs. Format: functional. Put shortly:
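G. mellonella larvae (2-2.5 cm, creamy), starved 24 h at room temperature. S. aureus grown in TSB to A600 1.0, washed and resuspended in PBS, premixed with compound in vehicle (5% DMSO, 20% PEG300, 75% PBS with 6.6% solutol HS-15). Injected into last proleg at about 1 × 10^6 CFU/larva (Newman) or 1 × 10^7 CFU/larva (USA300). Groups of 15 kept at 37 °C, survival recorded 120 h, Mantel–Cox test.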

A short description of data set [7]: Toxicity in Galleria mellonella larvae assessed as creamy colour appearance measured after 120 hrs. Put shortly:
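G. mellonella larvae (2-2.5 cm, creamy), starved 24 h, injected with 10 µL compound in vehicle (5% DMSO, 20% PEG300, 75% PBS with 6.6% solutol HS-15). Kept at 37 °C; survival and appearance recorded over 120 h with photography. Three independent experiments.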

Data set [8] deals with T1, Sortase A. Nature of the data set: Irreversible inhibition of recombinant Staphylococcus aureus sortase A deltaN24 expressed in Escherichia coli BL21(DE3) cells using Abz-LPATG-Dnp as substrate preincubated for 60 mins followed by substrate addition and measured every 1 min for 15 mins by FRET-based assay. The essentials:
(§3)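 SaSrtAΔN24 preincubated with compound for 10, 20, 40 or 60 min before FRET IC50 determination with Abz-LPATG-Dnp in Tris pH 7.5, NaCl, CaCl2 buffer.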

Data set [9] concerns Staphylococcus aureus. As to the kind of experiment: Antibiofilm activity against wild type Staphylococcus aureus Newman assessed as reduction in biofilm biomass at 25 to 200 uM incubated for 18 hrs by crystal violet staining based microplate reader analysis. The settings on record: dose 25-200 µM. Format: functional, organism-based. Put shortly:
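S. aureus overnight culture diluted 1:1000 in TSB with inhibitor, grown static at 37 °C for 18 h. Wells rinsed with PBS, fixed with methanol 10 min, stained with 0.1% crystal violet 15 min. Stain dissolved in 33% acetic acid and A600 read. Three independent experiments, mean ± SEM.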

Data set [10] can be described thus: Selectivity ratio of Kinact for irreversible inhibition of recombinant Staphylococcus aureus sortase A deltaN24 expressed in Escherichia coli BL21(DE3) cells to Kinact for irreversible inhibition of recombinant Streptococcus pyogenes sortase A deltaN81 expressed in Escherichia coli BL21(DE3) cells.
For data set [11], the system named is Streptococcus pyogenes. Nature of the data set: Irreversible inhibition of recombinant Streptococcus pyogenes sortase A deltaN81 expressed in Escherichia coli BL21(DE3) cells using Abz-LPATG-Dnp as substrate assessed as increase in Km preincubated for 60 mins followed by substrate addition and measured every 1 min for 15 mins by FRET-based assay. The settings on record: time 75.0 min. Put shortly:
as §1

The target in data set [12] is T1, Sortase A. As to the kind of experiment: Irreversible inhibition of recombinant Staphylococcus aureus sortase A deltaN24 expressed in Escherichia coli BL21(DE3) cells using Abz-LPATG-Dnp as substrate preincubated for 40 mins followed by substrate addition and measured every 1 min for 15 mins by FRET-based assay. Put shortly:
as §3

Data set [13] concerns the target Cathepsin B (Homo sapiens, UniProt P07858). Nature of the data set: Inhibition of cathepsin B (unknown origin) using Cbz-Phe-Arg-AMC as substrate at 20 uM preincubated for 5 mins followed by substrate addition and measured after 10 mins by fluorometric assay. The settings on record: time 15.0 min. The essentials:
as §2

For data set [14], the system named is Staphylococcus aureus. As to the kind of experiment: Irreversible inhibition of recombinant Staphylococcus aureus sortase A deltaN24 C184A mutant expressed in Escherichia coli BL21(DE3) cells assessed as thermal stabilization by measuring change in melting temperature incubated for 15 mins by Nano DSF assay. Put shortly: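 40 µg SaSrtAΔN24 (wild type or C184A) in 100 µL 50 mM Tris-HCl pH 9.0, 150 mM NaCl, 5 mM CaCl2 incubated with compound for 15 min at room temperature, then centrifuged. Label-free nanoDSF read at 330/350 nm while ramping 30–90 °C at 2 °C per min. Tm taken from the first derivative of the ratio.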
A general note: Differential scanning fluorimetry follows unfolding on heating by fluorescence.

Chain of Procathepsin L (P07711 114-333 limits assumed): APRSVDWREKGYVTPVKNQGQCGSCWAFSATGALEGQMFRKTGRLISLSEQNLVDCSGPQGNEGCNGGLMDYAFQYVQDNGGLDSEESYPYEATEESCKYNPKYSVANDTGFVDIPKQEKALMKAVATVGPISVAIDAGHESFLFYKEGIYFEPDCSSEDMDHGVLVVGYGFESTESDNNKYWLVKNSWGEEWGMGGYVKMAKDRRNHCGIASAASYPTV

Take `COc1ccc(/C=C/C=C2C(=O)NC(=O)NC2=O)cc1`: the IC50 in [1] amounted to 0.37 µM; in [3], 2.65 µM; in [8] it was 0.3 µM; in data set [12], 0.4 µM. In addition, the inhibition entry in data set [2], in [4], in data set [11] and in data set [13] was “Active” in each case. Further, the outcome in [5] and in data set [9] was Active. In addition, the Activity in data set [6] is 46.7%; in data set [7], “Non-Toxic”. Besides, the Ratio in [10] turned out to be 4. Besides, the ΔTm in data set [14] was -0.1 °C.

A word on the IC50: it is the concentration needed to halve the response being measured. As usually defined, the ΔTm is the shift of the melting midpoint relative to a reference.
